Assay outcomes as filed in PubChem.
RAD52 anneal inh: inhibitors of human RAD52 DNA annealing; inhibition, % at 18.7 µM; P43351; hit rate 0.46% among 360,000; recombinant RAD52 DNA annealing, FRET fluorescence; AID 651710;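 active means every replicate showing at least 50% inhibition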
ERAP1 HTS inh: inhibitors of human ERAP1 aminopeptidase; Q9NZ08; recombinant ERAP1, Leu-AMC fluorescence, 60 min; inhibition, % at 10.7 µM; hit rate 0.15% among 340,000; AID 652197;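 active means mean replicate inhibition of at least 30%, or all replicates individually reaching that 30% level; inactive means mean below 30% and not every replicate reaching it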;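 further: 0% = neutral control wells and 100% = L-leucinethiol positive control wells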
INS-1E GSIS act: GLuc luminescence reporter in INS-1E cells, primary screen for activators of glucose-dependent secretion of insulin; hit rate 0.61% among 370,000; AID 743287; activation, % at 16.6 µM; INS-1E GLuc reporter insulin secretion, 2-3 h;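 active means lowest replicate activation of at least 40%, so every replicate reaches that level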;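 further: 0% = median of neutral control wells and 100% = median of IBMX positive control wells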
MLL AF4-AF9 inh: blocks AF4 peptide binding to human AF9 | P42568 | AlphaScreen, biotin-AF4 peptide binding to FLAG-AF9 | inhibition, % at 10 µM | hit rate 0.47% among 350,000 | AID 651704;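 active means every replicate reaching a set inhibition limit, whatever the replicate mean, cut at about 25% in these data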;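 further: 0% = plate neutral control median and 100% = total signal loss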
Target sequence (P42568 whole entry, looked up): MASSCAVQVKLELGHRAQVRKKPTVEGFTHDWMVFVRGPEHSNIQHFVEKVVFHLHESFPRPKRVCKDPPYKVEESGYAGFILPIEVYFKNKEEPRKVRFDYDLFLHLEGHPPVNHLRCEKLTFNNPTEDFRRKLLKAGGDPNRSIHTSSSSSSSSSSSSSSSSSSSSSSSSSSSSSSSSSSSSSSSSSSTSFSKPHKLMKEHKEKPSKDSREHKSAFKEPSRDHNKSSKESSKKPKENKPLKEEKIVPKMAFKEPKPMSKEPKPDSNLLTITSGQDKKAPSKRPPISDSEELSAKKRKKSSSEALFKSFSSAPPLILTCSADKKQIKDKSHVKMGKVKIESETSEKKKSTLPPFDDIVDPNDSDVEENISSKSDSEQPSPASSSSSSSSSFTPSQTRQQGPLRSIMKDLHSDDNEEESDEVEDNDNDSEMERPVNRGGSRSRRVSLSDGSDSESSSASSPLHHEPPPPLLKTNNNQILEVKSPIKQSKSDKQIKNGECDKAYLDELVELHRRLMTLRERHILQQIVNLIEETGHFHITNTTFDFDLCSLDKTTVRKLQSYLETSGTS
S100A4 inh HTS: blocks human S100A4 binding to myosin IIA peptide; S100A4/TAMRA-MyoIIA peptide fluorescence polarization; AID 652163; hit rate 0.14% among 360,000; inhibition, % at 10.7 µM; P26447;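 active means mean inhibition of at least 70% across replicates, with every replicate also reaching that level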
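Test system – S100A4 monomer (human) · Compound – single-point compound testing · Schedule – 5 min incubation before reading · Probe or stimulus – TAMRA-labelled myosin IIA heavy-chain peptide probe, 5 nM · Benchmarks – neutral control DMSO, positive control TFP · Medium – Calcium-containing HEPES buffer, pH 7.2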
* = called active by the depositor; x = no result given; ! = not active in a repeat. An excerpt weighted towards active compounds, which were near 1.5% of everything screened.

SMILES | RAD52 anneal inh | ERAP1 HTS inh | INS-1E GSIS act | MLL AF4-AF9 inh | S100A4 inh HTS
CC(C)CC#Cc1ccc([C@@H]2[C@@H](CO)N3C(=O)CN(C(=O)NC(C)C)C[C@H]23)cc1 | x | x | -3 | x | x
COc1ccc2c3c(n(C)c2c1)[C@H](CO)N(C(=O)c1ccncc1)CC31CCN(C)CC1 | x | x | 17 | x | x
Fc1ccccc1-c1ccc(C2[C@@H]3CN(Cc4ccccc4)C[C@H]2N3)cc1 (stereo not given in full) | x | x | 47*! | x | x
C[C@@H]1CN([C@H](C)CO)C(=O)c2cc(NC(=O)Nc3ccc4c(c3)OCO4)ccc2O[C@@H](C)CCCCO[C@H]1CN(C)Cc1ccc2c(c1)OCO2 | 17 | -3 | -33 | 39* | 8
CO[C@@H]1CN(C)C(=O)c2cc(NC(=O)c3cnccn3)ccc2OC[C@@H](C)N(CCc2ccccc2)C[C@H]1C | -23 | 0 | -14 | 6 | -1
COc1ccc2c3c(n(C)c2c1)[C@H](CO)NCC31CN(Cc2ccc(F)cc2)C1 | 62* | 1 | 2 | 36* | -5
O=C1C=CC(=O)N1CCNc1ncc(C(F)(F)F)cc1Cl | -20 | 1 | 147* | 13 | -1
COc1ccccc1CN(C)C[C@H]1OCc2ccccc2-c2c(n(C)c3ccccc23)C(=O)N([C@H](C)CO)C[C@@H]1C | x | x | -9 | x | x
O=C(Nc1cccc(F)c1)N1C[C@@H]2N[C@H](C1)C2c1ccc(-c2ccc(F)cc2)cc1 (stereo not given in full) | 51* | 3 | -30 | 1 | 2
CCC(=O)N1C[C@H](C)[C@@H](OC)CN(C)C(=O)c2ccc(NC(=O)Nc3ccccc3)cc2OC[C@H]1C | 8 | 2 | -12 | 1 | 124*
C[C@H]1CN(C)C(=O)c2cc(N)ccc2O[C@H]1CN(C)S(C)(=O)=O | x | x | 1 | x | x
CC(C)(C)c1cc(OC(=O)C2CCCC2)ccc1O | 7 | -2 | 40 | -1 | 2
COC(=O)C1=C(C)N(Cc2ccccc2C(F)(F)F)C(=NCc2cccc(C(F)(F)F)c2)NC1c1ccc(C(F)(F)F)cc1 (stereo not given) | 3 | -5 | 103* | x | -8
C[C@H]1CCCCO[C@@H](CN(C)Cc2ccccc2)[C@@H](C)CN([C@@H](C)CO)C(=O)c2cc(NC(=O)Nc3ccc4c(c3)OCO4)ccc2O1 | -7 | 3 | -28 | 19 | 70
CCOc1ccc2c(c1)[N+](C)(C)C(C)(C)C=C2C | -18 | 41* | -10 | -1 | -1
CCOc1ncccc1C(=O)NNC(=O)c1ccccc1-n1cccc1 | -10 | 2 | 54* | -2 | -3
CC(C)[C@H]1C(=O)N[C@H](c2ccc3c(c2)OCO3)CC=CC[C@@H](C)Oc2ccccc2C(=O)N1C (mixture of isomers) | x | x | -13 | x | x
CCn1c(=O)[nH]c(=O)c2c(N)c(C(=O)c3cc(F)ccc3F)sc21 | -16 | 1 | 55* | 2 | 2
CN1Cc2c(N3CCOCC3)nc3sc(C(=O)c4ccc(Br)cc4)c(N)c3c2CC1(C)C | 29 | 2 | x | 30* | -1
COc1ccc2c3c(n(C)c2c1)[C@H](CO)N(C(=O)c1cccnc1)CC31CCN(S(C)(=O)=O)CC1 | x | x | 11 | 0 | x
COCc1cn(CC[C@@H]2CC[C@H](NC(=O)Nc3ccc(OC)cc3)[C@H](CO)O2)nn1 | -12 | -1 | 4 | -1 | 0
C[C@@H]1CCCCO[C@@H](CN(C)Cc2ccc(C(=O)O)cc2)[C@@H](C)CN([C@@H](C)CO)C(=O)c2cc(NC(=O)c3ccncc3)ccc2O1 | 105* | 1 | 18 | -3 | 5
COc1ccc2c3c([nH]c2c1)[C@H](CO)N(C(=O)CN(C)C)CC31CN(CC2CC2)C1 | 50* | 9 | -1 | 13 | 1
C[C@H](CO)N1C[C@H](C)[C@H](CN(C)C(=O)Cc2ccccn2)Oc2ncc(-c3ccncc3)cc2C1=O | -4 | 2 | 0 | -19 | -2
COc1ccc(-c2ccncc2)cc1OC | -7 | 1 | 107* | -5 | 0
SMILES | RAD52 anneal inh | ERAP1 HTS inh | INS-1E GSIS act | MLL AF4-AF9 inh | S100A4 inh HTS
Cc1ccc(CCNC(=O)c2cc(-c3ccncc3)nc3ccc(S(=O)(=O)N4CCOCC4)cc23)cc1 | -22 | 1 | 11 | 0 | 148*
COc1ccc(CCN(C)C(=O)COc2ccc(C(=O)c3ccccc3)cc2)cc1OC | -7 | 3 | 7 | 2 | -3
COC(=O)C1=C(C)N(Cc2ccccc2C(F)(F)F)C(=NCc2ccccc2)NC1c1ccc(C(F)(F)F)cc1 (stereo not given) | -2 | 5 | x | x | -11
COc1ccccc1S(=O)(=O)N1C[C@@H]2N[C@H](C1)C2c1ccc(-c2ccccc2)cc1 (stereo not given in full) | 45 | 0 | 4 | -2 | 1
Cc1c(OCC(=O)N(C)c2ccccc2)ccc2c3c(c(=O)oc12)CCC3 | 6 | 1 | -5 | 32* | 2
COc1cc2c(cc1OC)C(CSc1ccccc1C(=O)O)=NC(C)(C)C2 | -46 | 17 | 41* | 14 | -14
COC(=O)c1ccc(OC)c(OC2CCCC2)c1 | -14 | x | 47* | -1 | -2
COc1cc(CNCCN2CCOCC2)ccc1OCc1ccc(Cl)cc1Cl | x | x | -13 | x | x
CC1(C)CC2CC(C)(CN2/C=C2/CCCCC2=O)C1 (stereo not given) | -30 | 0 | -1 | 32* | -2
CC=Cc1ccc2n(c1=O)C[C@@H]1[C@@H](CO)[C@H](C(=O)N3CCOCC3)[C@H]2N1CC1CC1 (mixture of isomers) | 4 | -1 | 13 | 0 | 9
C[C@@H]1CN([C@@H](C)CO)C(=O)c2cc(NC(=O)c3ccncc3)ccc2O[C@@H](C)CCCCO[C@H]1CN(C)Cc1ccncc1 | -15 | 0 | -1 | -3 | 12
CCN(CC)Cc1c(O)ccc2cc(-c3nc4ccccc4n3C)c(=O)oc12 | -18 | 91* | -3 | -4 | 2
CN(C)C(=O)c1ccc(-c2ccc([C@@H]3[C@@H](CO)N4CCCCN(S(C)(=O)=O)C[C@H]34)cc2)cc1 | -10 | -1 | 9 | 30* | 8
CCn1ncc2c1C(=O)NC1c3ccccc3C(=O)N21 (stereo not given) | x | x | 51* | x | x
CC(Sc1nc(-c2ccccc2)cc(C(F)(F)F)n1)C(=O)N1CCCC1 (stereo not given) | -3 | -4 | x | 49* | -1
CCN(CC)c1nc2c(c(=O)[nH]c(=O)n2C)n1Cc1ccccc1 | -4 | 2 | 38 | 1 | 7
CN1[C@@H]2c3ccc(C4=CCCC4)c(=O)n3C[C@@H]2[C@@H](CO)[C@@H]1C(=O)NCc1ccccc1F | -33 | 4 | 3 | 1 | 1
NNC(=O)C1C(O)CCC2CN3CCc4c([nH]c5ccccc45)C3CC21 (stereo not given) | -91 | 3 | 41* | 3 | -5
COC(=O)CSc1nc(NC#N)nc(NC(C)(C)C)n1 | -4 | 5 | 12 | 3 | 0
Cc1cnc(C(=O)OCC(=O)c2ccccc2)cn1 | -7 | 3 | 21 | -40 | 94*
COc1ccc(CC(=O)c2ccc(OC)c(OC)c2)cc1 | -1 | -3 | 71* | 7 | 4
O=C(NC[C@H]1CC[C@H]2[C@H](CN2C(=O)CN2CCOCC2)O1)NC1CCCCC1 | 1 | 0 | x | -3 | -3
CCSc1nnc(NC(=O)c2csc(C)c2)s1 | x | x | 99* | x | x
O=C(Nc1ccccc1N1CCOCC1)C1=NN(c2ccccc2)C(=O)CC1 | 3 | 3 | 50* | 6 | -3
